Source: PubChem BioAssay
PGC1a acetyl inh: modulators of PGC1a acetylation; 350,000 compounds, 0.17% hits; inhibition, % at 15.6 µM; U2OS PGC1a acetylation, AlphaScreen anti-acetyl-lysine; with virally co-expressed GCN5 acetyltransferase;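 active = every replicate shows inhibition of at least 40%; inconclusive = mean inhibition at least 40% but some replicate below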;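 note: 0% = neutral control wells and 100% = positive control wells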
Cneo AK release: Cryptococcus neoformans lysis via adenylate kinase release; lysis activity, % at 15 µM; C. neoformans lysis, adenylate kinase release luminescence, 4 h; normalised: neutral wells 0, clomiphene wells 100; 360,000 compounds, 0.2% hits;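 active = mean lysis activity across replicates of at least 80%, whatever share of replicates individually reach that level; inactive = mean lysis activity below 80%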
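Material: C. neoformans cells | Amount: Yeast cell density of 5 × 10^6 cells/mL | Medium: Fresh YPD growth medium | Dosing: Single dose | Times: Static 4 h at 37 °C with compound, 1 h detection | Detection: AK luminescence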
Xi reactivation: X-chromosome reactivation activator | XiGFP mouse fibroblasts, % GFP-positive cells imaging, 3 d; cells co-treated with 5-aza-dC sensitizer; scaled so ellipticine positive control = 100% | AID 743238 | 360,000 compounds, 0.055% hits | activation, % at 7.58 µM;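 active = mean normalized replicate activation at least 10% and every replicate at or above 10%; inconclusive = only one of the two criteria met; inactive = mean below 10% and not all replicates reach 10%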;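 note: 0% = median of on-plate neutral control wells and 100% = ellipticine 6 µM median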
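System: 68-5-11 XiGFP fibroblast line; Timing: 3 days compound exposure; Compound dosing: one concentration, pinned; Benchmarks: positive control ellipticine, 6 µM final; Buffer or medium: DMEM containing 5-aza-dC.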
F508del corr: correctors of CFTR F508del function in bronchial epithelial cells; CFBE cells, YFP halide quenching; stimulated with forskolin plus potentiator P3; % fluorescence drop versus neutral controls; activity (quench increase), % at 7.58 µM; 350,000 compounds, 0.36% hits; AID 720511;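 active = mean added fluorescence quench of at least 8% versus neutral control, with both replicates also reaching 8%; inconclusive = only one of the mean or replicate conditions met; inactive = mean below 8% and not both replicates reaching 8%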;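 note: cells transiently co-express mutant CFTR-F508del with the halide-sensitive YFP; corrector assay measuring rescue of mutant channel to the surface after 24 h compound exposure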
FN deposit inh: fibronectin deposition inhibition; 350,000 compounds, 0.086% hits; inhibition, % at 12.6 µM; AH1F fibroblasts, Alexa488-fibronectin deposition fluorescence, overnight; AID 743247;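 active = mean inhibition across replicates of 30% or more, regardless of how many single replicates reach that level; inconclusive = mean under 30% yet at least half of replicates reach 30%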;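 note: positive control wells lacked labelled fibronectin entirely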
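Material: AH1F fibroblasts assembling fluorescent fibronectin matrix; amount: 10000 AH1F cells/well; medium: DMEM, 2% serum; reagent: Alexa488-fibronectin, 24 nM final in well; dosing: single compound dose, delivered by pin transfer; incubation: 1 h adhesion, overnight exposure; detection: fluorescence after three HBSS washes, excitation 485 nm, emission 525 nm; measure: fibronectin deposition inhibition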
DENV2 CPE: inhibitors of DENV2 cytopathic effect; 350,000 compounds, 1.7% hits; CPE inhibition, % at 9.99 µM; DENV2-infected cells, cytopathic effect rescue, plate reader; in the data active = CPE inhibition above about 20%, passing the limit was not always enough; inconclusive = no clear call, values can overlap the other calls; tested in BHK-21 cells;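 note: 0% = median of neutral control wells and 100% = median of positive control wells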
The depositor's hits bear a star; u = inconclusive; x = no result shown. A selection: hits, their analogues and other compounds. The true share with any hit is near 1.9%.

SMILES	PGC1a acetyl inh	Cneo AK release	Xi reactivation	F508del corr	FN deposit inh	DENV2 CPE
COCC(=O)N1[C@@H](CO)[C@@H](c2ccccc2)C12CN(C(=O)c1ccc(F)cc1)C2	8	x	0	0	x	3
CCc1ccc(C(=O)CN(C#N)c2nc(C)cc(C)n2)cc1	49*	1	x	x	0	x
C[C@@H]1CN([C@H](C)CO)C(=O)Cc2cc(NC(=O)CCCCCC(=O)Nc3ccccc3N)ccc2O[C@@H]1CN(C)Cc1ccncc1	-2	0	0	0	x	5
C[C@@H]1CCCCO[C@@H](CN(C)Cc2ccc(Cl)c(Cl)c2)[C@@H](C)CN([C@@H](C)CO)C(=O)c2cc(NS(=O)(=O)c3ccc(Cl)cc3)ccc2O1	-2	x	0	0	5	-4
Cc1noc(C)c1NC(=O)Nc1ccc2c(c1)C(=O)N([C@@H](C)CO)C[C@@H](C)[C@H](CN(C)C(=O)Nc1ccccc1)O2	2	x	0	0	x	x
Cc1ccc(C2CCN(C(=S)NC3CCCCC3)C2)cc1 (stereo not drawn)	10	119*	0	-2	2	8
CN1C[C@@H]2[C@H](c3ccccc31)[C@@H](CO)N2C(=O)CN1CCOCC1	7	-2	0	2	x	-11
COc1ccc(S(=O)(=O)Nc2cccc3c2O[C@@H](CN(C)C(=O)Nc2ccccc2)[C@H](C)CN([C@H](C)CO)C3=O)cc1	3	-3	0	-1	x	x
CCc1cc(Cn2nc(C(=O)O)cc2-c2ccccc2)on1	x	0	0	2	-5	1
C[C@@H]1CN([C@H](C)CO)C(=O)c2ccccc2-c2ccccc2CO[C@@H]1CN(C)C(=O)[C@H]1CCCN1C	7	-1	0	1	-5	79*
Cc1ccc(Cn2c(N)nc3ccccc32)cc1	-6	0	0	1	-8	-4
CO[C@@H](CN(C)C(=O)c1ccccc1F)[C@H](C)CN([C@H](C)CO)S(=O)(=O)c1ccc(C)cc1	-12	-3	0	-1	-7	3
CC(C)NC(=O)N(C)C[C@@H]1OCCCC[C@H](C)Oc2ccc(NS(=O)(=O)c3ccc(Cl)cc3)cc2C(=O)N([C@H](C)CO)C[C@H]1C	-4	-4	0	-1	-4	16
C[C@H]1CN([C@@H](C)CO)C(=O)Cc2cc(NC(=O)Nc3ccccc3)ccc2O[C@@H]1CN(C)C(=O)Nc1ccc2c(c1)OCO2	-33	101*	0	-2	x	x
CO[C@@H]1CN(C)C(=O)c2cc(NC(C)=O)ccc2OC[C@@H](C)N(Cc2cc(F)ccc2F)C[C@@H]1C	7	1	0	3	-15	u
CCS(=O)(=O)N1[C@@H](CO)[C@@H](c2ccccc2)C12CN(C(=O)C1CCCCC1)C2	-8	x	0	1	x	-2
C/C=C/c1ccc2c(c1)O[C@@H](CN(C)C(=O)C1CC1)[C@@H](C)CN([C@H](C)CO)S2(=O)=O	-12	x	0	1	-8	x
COc1ccccc1NC(=O)N[C@@H]1CC[C@@H](CCn2cc(C3(O)CCCC3)nn2)O[C@H]1CO	5	94*	0	-2	2	1
O=C1CNC[C@H]2[C@H](c3ccc(-c4ccccc4F)cc3)[C@@H](CO)N12	14	x	0	0	4	37*
COc1ccc(-c2oc3ncnc(NCCN4CCOCC4)c3c2-c2ccc(OC)cc2)cc1	14	0	x	x	x	x
C[C@@H]1CN([C@@H](C)CO)C(=O)Cc2cc(NC(=O)C3CC3)ccc2O[C@H]1CN(C)Cc1ccc(C(=O)Nc2ccccc2N)cc1	4	17	0	-1	x	-13
COc1ccc(NC(=O)Nc2ccc3c(c2)C(=O)N([C@H](C)CO)C[C@@H](C)[C@H](CN(C)C(=O)Cc2ccccc2)OCCCC[C@@H](C)O3)cc1	7	-1	0	0	x	30*
